# According to ChEMBL document CHEMBL1146145, “Isobrassinin and its analogues: novel types of antiproliferative agents” (Bioorg Med Chem Lett, 2006):
# Key:
# Details in all cases: read-out: Inhibition
# [1] = Cytotoxicity against human HeLa cells at 30 uM; assay type: cell-based
# Procedure, shortened: (§1)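 MTT assay. Human HeLa (cervix adenocarcinoma), MCF7 (breast adenocarcinoma) and A431 (squamous skin carcinoma) cells were grown in minimal essential medium with 10% foetal bovine serum, antibiotic–antimycotic agents and non-essential amino acids, then seeded in 96-well plates. On day 2 the medium was replaced with compound-containing medium (DMSO final ≤0.1%). Exposure lasted 72 h, followed by 4 h MTT and DMSO solubilization of the formazan.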
# [2] = Cytotoxicity against human A431 cells at 30 uM; assay type: cell-based, A-431; procedure, shortened: as §1
# [3] = Cytotoxicity against human MCF7 cells at 30 uM; assay type: cell-based; procedure, shortened: as §1
Compound,cytotoxicity at 30 µM [1],cytotoxicity at 30 µM [2],cytotoxicity at 30 µM [3]
CSC1=NCc2[nH]c3ccccc3c2S1 [ISOCYCLOBRASSININ],44.5%,< 10%,< 10%
c1ccc(CSC2=NCc3[nH]c4ccccc4c3S2)cc1,45.8%,–,37.3%
CSC(=S)NCc1cc2ccccc2[nH]1 [ISOBRASSININ],83.6%,78.6%,86.2%
CNC(=S)NCc1cc2ccccc2[nH]1,< 10%,< 10%,< 10%
S=C(NCc1cc2ccccc2[nH]1)SCc1ccccc1,76.1%,70.7%,89%
S=C(NCc1cc2ccccc2[nH]1)Nc1ccccc1,50%,45.7%,57.4%
CSC(=S)NCc1c[nH]c2ccccc12 [BRASSININ],25.2%,–,21.5%
